According to ChEMBL document CHEMBL3414437, “Synthesis of CDDO-amino acid-nitric oxide donor trihybrids as potential antitumor agents against both drug-sensitive and drug-resistant colon cancer” (J Med Chem, 2015):

Experiments:
[1] = Antiproliferative activity against human CCD-841-CoN cells assessed as inhibition of cell proliferation after 72 hrs by MTT assay; format: cell-based
Procedure, shortened: (§1)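 Cells (1.0 × 10^4/well) grown overnight in DMEM with 10% FBS. Treated in triplicate with eight concentrations ([…]) of compound from DMSO stock, final DMSO <0.4%, for 72 h. MTT added for the last 4 h, formazan dissolved in DMSO, read at 570 nm. Inhibition = (Acontrol−Atreated)/Acontrol. IC50 given as mean ± SD of three independent experiments.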

HCT-8 [2] = test: Inhibition of MRP1 protein expression in FU-resistant human HCT8 cells at 0.25 to 1 uM incubated for 24 hrs by Western blotting method; format: functional, cell-based
Procedure, shortened: (§2)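 Cells (1 x 10^6) grown 24 h in 6 cm dishes, then exposed in duplicate for 24 h to 0.25, 0.5 or 1 µM compound, with or without PTIO. Lysates (20 µg/lane) were run on 7.5% SDS-PAGE, blotted to PVDF and blocked in 5% milk. HRP secondaries with ECL detection; bands quantified by densitometry against β-actin or GAPDH. Three separate experiments, mean ± SD.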

HCT-8 [3] = test: Induction of apoptosis in human HCT8 cells assessed as late apoptotic cells level at 0.25 uM incubated for 24 hrs by FITC-Annexin-V and propidium iodide staining based flow cytometry (reference value: 4.23%); format: functional
HCT-8 [4] = test: Induction of apoptosis in FU-resistant human HCT8 cells assessed as late apoptotic cells level at 0.25 uM incubated for 24 hrs by FITC-Annexin-V and propidium iodide staining based flow cytometry (reference value: 0.95%); format: functional
HCT-8 [5] = test: Induction of apoptosis in human HCT8 cells assessed as viable cells level at 0.25 uM incubated for 24 hrs by FITC-Annexin-V and propidium iodide staining based flow cytometry (reference value: 92%); format: functional
[6] = Antiproliferative activity against 5-FU resistant human HCT8 cells assessed as inhibition of cell proliferation after 72 hrs by MTT assay; format: functional, cell-based; conditions: HCT-8, 72 h; procedure, shortened: as §1
HCT-8 [7] = test: Induction of apoptosis in human HCT8 cells assessed as early apoptotic cells level at 1 uM incubated for 24 hrs by FITC-Annexin-V and propidium iodide staining based flow cytometry (reference value: 1.21%); format: functional
HCT-8 [8] = test: Induction of apoptosis in human HCT8 cells assessed as viable cells level at 0.5 uM incubated for 24 hrs by FITC-Annexin-V and propidium iodide staining based flow cytometry (reference value: 92%); format: functional
[9] = biological target: RAC-alpha serine/threonine-protein kinase (Homo sapiens) (UniProt P31749); test: Inhibition of AKT protein phosphorylation in FU-resistant human HCT8 cells at 0.25 to 1 uM incubated for 24 hrs by Western blotting method; format: cell-based; conditions: HCT-8; procedure, shortened: as §2
HCT-8 [10] = test: Induction of apoptosis in human HCT8 cells assessed as early apoptotic cells level at 0.5 uM incubated for 24 hrs by FITC-Annexin-V and propidium iodide staining based flow cytometry (reference value: 1.21%); format: functional
HCT-8 [11] = test: Induction of apoptosis in FU-resistant human HCT8 cells assessed as necrotic cells level at 0.5 uM incubated for 24 hrs by FITC-Annexin-V and propidium iodide staining based flow cytometry (reference value: 0.958%); format: functional
HCT-8 [12] = test: Induction of apoptosis in FU-resistant human HCT8 cells assessed as viable cells level at 0.25 uM incubated for 24 hrs by FITC-Annexin-V and propidium iodide staining based flow cytometry (reference value: 90%); format: functional
HCT-8 [13] = test: Induction of apoptosis in human HCT8 cells assessed as necrotic cells level at 0.25 uM incubated for 24 hrs by FITC-Annexin-V and propidium iodide staining based flow cytometry (reference value: 2.58%); format: functional
HCT-8 [14] = test: Induction of apoptosis in FU-resistant human HCT8 cells assessed as necrotic cells level at 1 uM incubated for 24 hrs by FITC-Annexin-V and propidium iodide staining based flow cytometry (reference value: 0.958%); format: functional
HCT-8 [15] = test: Induction of apoptosis in human HCT8 cells assessed as necrotic cells level at 0.5 uM incubated for 24 hrs by FITC-Annexin-V and propidium iodide staining based flow cytometry (reference value: 2.58%); format: functional
HCT-8 [16] = test: Induction of apoptosis in FU-resistant human HCT8 cells assessed as early apoptotic cells level at 0.5 uM incubated for 24 hrs by FITC-Annexin-V and propidium iodide staining based flow cytometry (reference value: 2.07%); format: functional
HCT-8 [17] = test: Induction of apoptosis in FU-resistant human HCT8 cells assessed as early apoptotic cells level at 0.25 uM incubated for 24 hrs by FITC-Annexin-V and propidium iodide staining based flow cytometry (reference value: 2.07%); format: functional
HCT-8 [18] = test: Induction of apoptosis in human HCT8 cells assessed as necrotic cells level at 1 uM incubated for 24 hrs by FITC-Annexin-V and propidium iodide staining based flow cytometry (reference value: 2.58%); format: functional
HCT-8 [19] = test: Induction of apoptosis in FU-resistant human HCT8 cells assessed as early apoptotic cells level at 1 uM incubated for 24 hrs by FITC-Annexin-V and propidium iodide staining based flow cytometry (reference value: 2.07%); format: functional
[20] = Antiproliferative activity against human HCT8 cells assessed as inhibition of cell proliferation after 72 hrs by MTT assay; format: functional, cell-based; conditions: HCT-8, 72 h; procedure, shortened: as §1
HCT-8 [21] = test: Induction of apoptosis in FU-resistant human HCT8 cells assessed as late apoptotic cells level at 1 uM incubated for 24 hrs by FITC-Annexin-V and propidium iodide staining based flow cytometry (reference value: 0.95%); format: functional
HCT-8 [22] = test: Induction of apoptosis in FU-resistant human HCT8 cells assessed as viable cells level at 1 uM incubated for 24 hrs by FITC-Annexin-V and propidium iodide staining based flow cytometry (reference value: 90%); format: functional
HCT-8 [23] = test: Induction of apoptosis in human HCT8 cells assessed as early apoptotic cells level at 0.25 uM incubated for 24 hrs by FITC-Annexin-V and propidium iodide staining based flow cytometry (reference value: 1.21%); format: functional
HCT-8 [24] = test: Induction of apoptosis in FU-resistant human HCT8 cells assessed as late apoptotic cells level at 0.5 uM incubated for 24 hrs by FITC-Annexin-V and propidium iodide staining based flow cytometry (reference value: 0.95%); format: functional
HCT-8 [25] = test: Induction of apoptosis in human HCT8 cells assessed as late apoptotic cells level at 1 uM incubated for 24 hrs by FITC-Annexin-V and propidium iodide staining based flow cytometry (reference value: 4.23%); format: functional
HCT-8 [26] = test: Induction of apoptosis in human HCT8 cells assessed as late apoptotic cells level at 0.5 uM incubated for 24 hrs by FITC-Annexin-V and propidium iodide staining based flow cytometry (reference value: 4.23%); format: functional
HCT-8 [27] = test: Induction of apoptosis in FU-resistant human HCT8 cells assessed as viable cells level at 0.5 uM incubated for 24 hrs by FITC-Annexin-V and propidium iodide staining based flow cytometry (reference value: 90%); format: functional
HCT-8 [28] = test: Induction of apoptosis in FU-resistant human HCT8 cells assessed as necrotic cells level at 0.25 uM incubated for 24 hrs by FITC-Annexin-V and propidium iodide staining based flow cytometry (reference value: 0.958%); format: functional
HCT-8 [29] = test: Induction of apoptosis in human HCT8 cells assessed as viable cells level at 1 uM incubated for 24 hrs by FITC-Annexin-V and propidium iodide staining based flow cytometry (reference value: 92%); format: functional

Sequence of RAC-alpha serine/threonine-protein kinase (Homo sapiens) (P31749 whole entry): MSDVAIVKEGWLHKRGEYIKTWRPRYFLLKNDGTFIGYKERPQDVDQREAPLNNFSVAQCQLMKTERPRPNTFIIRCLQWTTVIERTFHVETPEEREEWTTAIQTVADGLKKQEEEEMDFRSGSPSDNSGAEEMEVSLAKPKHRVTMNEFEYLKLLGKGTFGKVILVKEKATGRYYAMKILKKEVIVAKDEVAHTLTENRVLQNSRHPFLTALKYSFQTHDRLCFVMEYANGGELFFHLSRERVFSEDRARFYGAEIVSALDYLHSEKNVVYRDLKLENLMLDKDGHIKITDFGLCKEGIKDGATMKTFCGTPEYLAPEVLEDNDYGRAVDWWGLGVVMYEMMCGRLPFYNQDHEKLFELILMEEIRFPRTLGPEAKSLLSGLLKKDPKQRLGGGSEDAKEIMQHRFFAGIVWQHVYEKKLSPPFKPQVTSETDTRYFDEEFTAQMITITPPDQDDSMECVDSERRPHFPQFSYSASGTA

CC1(C)CC[C@]2(C(=O)NCC(=O)OCC#CCOc3no[n+]([O-])c3S(=O)(=O)c3ccccc3)CC[C@]3(C)[C@H](C(=O)C=C4[C@@]5(C)C=C(C#N)C(=O)C(C)(C)[C@@H]5CC[C@]43C)[C@@H]2C1
IC50 [1]: 1280 nM | inhibition (HCT-8 [2]): Dose-dependent effect | Activity (HCT-8 [3]): 10.3% | Activity (HCT-8 [4]): 21.4% | Activity (HCT-8 [5]): 74% | IC50 [6]: 232 nM | Activity (HCT-8 [7]): 9.51% | Activity (HCT-8 [8]): 62.8% | inhibition [9]: Dose-dependent effect | Activity (HCT-8 [10]): 5.34% | Activity (HCT-8 [11]): 7.65% | Activity (HCT-8 [12]): 70.8% | Activity (HCT-8 [13]): 2.31% | Activity (HCT-8 [14]): 7.36% | Activity (HCT-8 [15]): 4.1% | Activity (HCT-8 [16]): 7.59% | Activity (HCT-8 [17]): 5.44% | Activity (HCT-8 [18]): 3.58% | Activity (HCT-8 [19]): 13.5% | IC50 [20]: 294 nM | Activity (HCT-8 [21]): 44.9% | Activity (HCT-8 [22]): 34.3% | Activity (HCT-8 [23]): 3.92% | Activity (HCT-8 [24]): 34.6% | Activity (HCT-8 [25]): 39% | Activity (HCT-8 [26]): 24.7% | Activity (HCT-8 [27]): 49.8% | Activity (HCT-8 [28]): 2.53% | Activity (HCT-8 [29]): 67.1%

COC(=O)[C@]12CCC(C)(C)C[C@H]1[C@H]1C(=O)C=C3[C@@]4(C)C=C(C#N)C(=O)C(C)(C)[C@@H]4CC[C@@]3(C)[C@]1(C)CC2 [BARDOXOLONE METHYL]
IC50 [1]: 316 nM | Activity (HCT-8 [3]): 14% | Activity (HCT-8 [4]): 20.5% | Activity (HCT-8 [5]): 79.5% | IC50 [6]: 363 nM | Activity (HCT-8 [7]): 9.42% | Activity (HCT-8 [8]): 65.1% | Activity (HCT-8 [10]): 6.8% | Activity (HCT-8 [11]): 1.73% | Activity (HCT-8 [12]): 71.1% | Activity (HCT-8 [13]): 2.13% | Activity (HCT-8 [14]): 1.52% | Activity (HCT-8 [15]): 3.18% | Activity (HCT-8 [16]): 6.01% | Activity (HCT-8 [17]): 5.15% | Activity (HCT-8 [18]): 3.31% | Activity (HCT-8 [19]): 10.9% | IC50 [20]: 399 nM | Activity (HCT-8 [21]): 36% | Activity (HCT-8 [22]): 51.2% | Activity (HCT-8 [23]): 3.78% | Activity (HCT-8 [24]): 28.1% | Activity (HCT-8 [25]): 29.8% | Activity (HCT-8 [26]): 18.7% | Activity (HCT-8 [27]): 64.2% | Activity (HCT-8 [28]): 3.2% | Activity (HCT-8 [29]): 57.5%
